Experimental data as given in ChEMBL document CHEMBL1671809, “Discovery of phosphoric acid mono-{2-[(E/Z)-4-(3,3-dimethyl-butyrylamino)-3,5-difluoro-benzoylimino]-thiazol-3-ylmethyl} ester (Lu AA47070): a phosphonooxymethylene prodrug of a potent and selective hA(2A) receptor antagonist” (J Med Chem, 2011).

Tests used:
Cytochrome P450 2D6 = Cytochrome P450 2D6 (Homo sapiens, UniProt P10635); experiment: Inhibition of recombinant CYP2D6 after 45 mins; format: ADME
Outline: (§1)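 Recombinant CYP supersomes incubated in phosphate buffer with eight compound concentrations (40-0.02 μM) and fluorogenic substrates. CYP1A2: 7-ethoxy-3-cyanocoumarin 10 μM, 28 min. CYP2C19: same substrate 50 μM, 45 min. CYP2D6: AMMC 3 μM, 45 min. CYP3A4: resorufin benzyl ether 100 μM, 30 min. Fluorescent metabolite read; IC50 relative to uninhibited controls.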

Cytochrome P450 2C19 = Cytochrome P450 2C19 (Homo sapiens, UniProt P33261); experiment: Inhibition of recombinant CYP2C19 after 45 mins; format: ADME; outline: as §1
Sequence of Cytochrome P450 2C19 (P33261 whole entry): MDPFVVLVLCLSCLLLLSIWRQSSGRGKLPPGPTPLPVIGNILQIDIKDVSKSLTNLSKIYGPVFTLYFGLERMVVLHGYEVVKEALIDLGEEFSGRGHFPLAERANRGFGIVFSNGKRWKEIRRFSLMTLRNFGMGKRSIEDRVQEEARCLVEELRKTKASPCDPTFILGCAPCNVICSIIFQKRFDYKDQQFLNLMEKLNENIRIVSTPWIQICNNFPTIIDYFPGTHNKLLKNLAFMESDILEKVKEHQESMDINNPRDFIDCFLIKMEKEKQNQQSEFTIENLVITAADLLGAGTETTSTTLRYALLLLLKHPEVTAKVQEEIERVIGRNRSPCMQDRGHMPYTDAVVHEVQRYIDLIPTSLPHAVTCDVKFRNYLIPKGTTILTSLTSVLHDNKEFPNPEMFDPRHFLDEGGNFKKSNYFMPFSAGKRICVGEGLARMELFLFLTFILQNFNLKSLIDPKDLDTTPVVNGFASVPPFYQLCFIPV

Mus musculus = experiment: Reversal of haloperidol-induced hypolocomotion in po dosed NMRI mouse administered 30 mins before haloperidol challenge measured for 20 mins; format: functional
Outline: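 Male NMRI mice (n = 8/group) were given compound po in 25% cremophor/saline, then haloperidol 0.63 mg/kg sc 30 min later. After 15 min they went into photocell activity boxes, and locomotion was recorded for 20 min. ED50 by sigmoidal fit with top 100 and bottom 0.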

Caco-2 = experiment: Efflux ratio of permeability from basolateral to apical over apical to basolateral side in human Caco2 cells after 21 to 28 days by LC-MS/MS analysis
Cytochrome P450 1A2 = molecular target: T1, Cytochrome P450 1A2 (Homo sapiens, UniProt P05177); experiment: Inhibition of recombinant CYP1A2 after 28 mins; format: ADME; outline: as §1
T1 sequence (P05177 whole entry): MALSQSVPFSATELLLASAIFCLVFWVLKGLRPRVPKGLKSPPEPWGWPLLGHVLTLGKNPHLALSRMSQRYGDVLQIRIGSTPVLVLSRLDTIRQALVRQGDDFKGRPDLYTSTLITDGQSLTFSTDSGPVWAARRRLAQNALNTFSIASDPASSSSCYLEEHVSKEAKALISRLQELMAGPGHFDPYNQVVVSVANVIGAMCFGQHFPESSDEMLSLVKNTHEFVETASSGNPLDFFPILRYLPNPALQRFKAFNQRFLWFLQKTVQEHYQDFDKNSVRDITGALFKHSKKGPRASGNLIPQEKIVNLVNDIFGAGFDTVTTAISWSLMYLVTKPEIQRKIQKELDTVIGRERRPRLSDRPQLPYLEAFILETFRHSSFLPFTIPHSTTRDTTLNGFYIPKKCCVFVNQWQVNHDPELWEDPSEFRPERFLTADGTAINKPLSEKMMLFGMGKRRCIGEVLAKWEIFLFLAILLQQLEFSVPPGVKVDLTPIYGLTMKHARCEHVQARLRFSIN

[1] = molecular target: T2, Adenosine receptor A1 (Homo sapiens) (UniProt P30542); experiment: Displacement of [3H]-DPCPX from human adenosine A1 receptor expressed in CHO cells at 2000 nM after 30 mins by scintillation counting
T2 sequence (whole entry): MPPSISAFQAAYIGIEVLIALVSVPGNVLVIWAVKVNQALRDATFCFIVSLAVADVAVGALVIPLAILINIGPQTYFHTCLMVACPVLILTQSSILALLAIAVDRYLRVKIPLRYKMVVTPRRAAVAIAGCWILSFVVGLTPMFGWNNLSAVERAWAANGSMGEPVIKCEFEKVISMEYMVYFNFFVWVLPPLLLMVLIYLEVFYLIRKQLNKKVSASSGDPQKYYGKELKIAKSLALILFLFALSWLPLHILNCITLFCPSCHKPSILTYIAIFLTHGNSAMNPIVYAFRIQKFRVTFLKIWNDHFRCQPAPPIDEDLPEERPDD

Adenosine receptor A2a [2] = molecular target: T3, Adenosine receptor A2a (Homo sapiens, UniProt P29274); experiment: Displacement of [3H]-ZM241385 from human adenosine A2A receptor expressed in high five cells after 30 mins by scintillation counting
T3 sequence (P29274 whole entry): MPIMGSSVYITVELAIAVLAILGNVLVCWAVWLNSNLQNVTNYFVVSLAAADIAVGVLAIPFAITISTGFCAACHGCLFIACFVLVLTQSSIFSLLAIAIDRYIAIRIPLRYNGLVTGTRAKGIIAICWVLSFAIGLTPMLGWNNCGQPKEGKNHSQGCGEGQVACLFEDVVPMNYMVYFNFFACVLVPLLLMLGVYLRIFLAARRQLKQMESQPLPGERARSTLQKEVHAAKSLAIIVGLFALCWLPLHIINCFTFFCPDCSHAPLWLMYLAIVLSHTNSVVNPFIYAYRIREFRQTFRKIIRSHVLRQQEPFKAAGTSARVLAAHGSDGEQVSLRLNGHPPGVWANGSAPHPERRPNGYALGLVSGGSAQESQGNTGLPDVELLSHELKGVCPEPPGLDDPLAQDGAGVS

Liver microsomes [3] = experiment: Intrinsic clearance in rat liver microsomes at 1 uM after 60 mins by LC-MS/MS analysis; format: ADME, Microsome; details: 1 h
Outline: (§2)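 Compound at 1 μM with human or rat liver microsomes (0.5 mg protein/mL) plus NADPH at 37 C. Samples at 0, 5, 15, 30 and 60 min, quenched with acetonitrile, analysed by LC-MS/MS.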

Liver microsomes [4] = experiment: Intrinsic clearance in human liver microsomes at 1 uM after 60 mins by LC-MS/MS analysis; format: ADME, Microsome; details: 1 h; outline: as §2
Adenosine receptor A1 = molecular target: T4, Adenosine receptor A1 (Homo sapiens, UniProt P30542); experiment: Displacement of [3H]-DPCPX from human adenosine A1 receptor expressed in CHO cells after 30 mins by scintillation counting; format: cell-based
T4 sequence (P30542 whole entry): T2 sequence (whole entry)
Outline: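 CHO-hA1 membranes at 10.8 μg protein/well, pretreated with adenosine deaminase (2 U/mL, 30 min, 37 C), were incubated with 1 nM [3H]-DPCPX in 50 mM Tris/HCl pH 7.4 for 30 min at 25 C across 10 compound concentrations. Filtration on PEI-soaked GF/B, scintillation counting. Nonspecific binding by CGS15943. Ki by Cheng-Prusoff. Means of ≥2 determinations.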

Homo sapiens = species: Homo sapiens; experiment: Selectivity ratio of Ki for human adenosine A1 receptor to Ki for human adenosine A2A receptor
[5] = molecular target: T2, Adenosine receptor A1 (Homo sapiens); experiment: Displacement of [3H]-DPCPX from human adenosine A1 receptor expressed in CHO cells at 10 uM after 30 mins by scintillation counting; format: cell-based
Cytochrome P450 3A4 = Cytochrome P450 3A4 (Homo sapiens, UniProt P08684); experiment: Inhibition of recombinant CYP3A4 after 30 mins; format: ADME
Sequence of Cytochrome P450 3A4 (P08684 whole entry): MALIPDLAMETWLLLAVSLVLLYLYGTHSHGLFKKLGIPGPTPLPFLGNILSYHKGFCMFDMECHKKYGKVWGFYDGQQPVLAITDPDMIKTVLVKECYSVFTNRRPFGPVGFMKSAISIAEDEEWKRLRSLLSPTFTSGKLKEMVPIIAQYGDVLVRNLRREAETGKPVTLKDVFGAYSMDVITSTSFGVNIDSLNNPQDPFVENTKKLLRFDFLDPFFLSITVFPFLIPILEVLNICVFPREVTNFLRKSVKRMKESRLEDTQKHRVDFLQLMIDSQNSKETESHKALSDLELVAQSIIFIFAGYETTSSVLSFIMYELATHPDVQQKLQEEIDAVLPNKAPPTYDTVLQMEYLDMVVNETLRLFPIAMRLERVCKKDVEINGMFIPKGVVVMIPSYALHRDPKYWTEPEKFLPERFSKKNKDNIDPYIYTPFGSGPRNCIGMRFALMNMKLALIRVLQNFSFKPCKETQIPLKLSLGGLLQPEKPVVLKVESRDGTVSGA
Outline: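 Recombinant CYP supersomes incubated in phosphate buffer with eight compound concentrations (40-0.02 μM) and fluorogenic substrates. CYP3A4: resorufin benzyl ether 100 μM, 30 min. Fluorescent metabolite read; IC50 relative to uninhibited controls.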

Cytochrome P450 2C9 = Cytochrome P450 2C9 (Homo sapiens, UniProt P11712); experiment: Inhibition of recombinant CYP2C9 after 45 mins; format: ADME
Sequence of Cytochrome P450 2C9 (P11712 whole entry): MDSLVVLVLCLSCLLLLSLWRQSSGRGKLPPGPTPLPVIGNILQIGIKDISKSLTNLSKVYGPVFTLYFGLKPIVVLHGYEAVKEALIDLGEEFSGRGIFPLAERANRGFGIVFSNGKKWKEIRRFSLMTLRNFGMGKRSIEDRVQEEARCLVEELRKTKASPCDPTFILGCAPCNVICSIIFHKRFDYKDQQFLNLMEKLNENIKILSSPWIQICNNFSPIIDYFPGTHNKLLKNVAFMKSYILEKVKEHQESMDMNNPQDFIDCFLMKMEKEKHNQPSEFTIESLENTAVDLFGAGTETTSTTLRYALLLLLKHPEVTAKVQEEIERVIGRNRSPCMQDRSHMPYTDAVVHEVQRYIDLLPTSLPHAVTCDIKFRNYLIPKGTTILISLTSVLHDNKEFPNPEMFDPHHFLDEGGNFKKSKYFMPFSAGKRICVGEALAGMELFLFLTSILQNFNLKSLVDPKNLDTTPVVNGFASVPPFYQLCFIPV

Adenosine receptor A2a [6] = molecular target: T3, Adenosine receptor A2a; experiment: Displacement of [3H]-ZM241385 from human adenosine A2A receptor expressed in high five cells at 10 uM after 30 mins by scintillation counting
Outline: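 hA2A membranes from baculovirus-infected High Five cells (harvested 72 h), pretreated with adenosine deaminase 2 U/mL for 30 min at 37 C. Membranes at 10.6 μg protein/well were incubated with 1 nM [3H]-ZM241385 in 50 mM Tris/HCl pH 7.4 for 30 min at 25 C. GF/B filtration, scintillation counting. Nonspecific binding by CGS15943. Percent displacement at 10 μM.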

Sequence of Cytochrome P450 2D6 (P10635 whole entry): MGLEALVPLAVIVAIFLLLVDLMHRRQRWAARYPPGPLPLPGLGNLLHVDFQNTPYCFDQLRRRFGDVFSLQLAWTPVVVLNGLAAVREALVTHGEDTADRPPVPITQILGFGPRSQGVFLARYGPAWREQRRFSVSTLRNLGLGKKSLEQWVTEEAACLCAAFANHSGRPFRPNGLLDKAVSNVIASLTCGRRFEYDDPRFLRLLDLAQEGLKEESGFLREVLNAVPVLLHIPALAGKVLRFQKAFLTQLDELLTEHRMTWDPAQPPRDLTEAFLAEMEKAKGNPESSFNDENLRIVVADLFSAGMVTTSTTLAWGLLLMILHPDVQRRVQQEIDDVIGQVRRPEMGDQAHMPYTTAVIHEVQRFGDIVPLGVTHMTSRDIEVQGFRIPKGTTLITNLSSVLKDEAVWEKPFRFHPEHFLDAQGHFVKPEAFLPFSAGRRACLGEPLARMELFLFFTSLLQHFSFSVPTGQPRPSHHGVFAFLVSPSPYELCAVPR

| SMILES | IC50 (Cytochrome P450 2D6) | IC50 (Cytochrome P450 2C19) | Ratio (Caco-2) | IC50 (Cytochrome P450 1A2) | Ki (Adenosine receptor A2a [2]) | CL (Liver microsomes [3]) | CL (Liver microsomes [4]) | inhibition [5] | other results |
| --- | --- | --- | --- | --- | --- | --- | --- | --- | --- |
| COCCOc1ccc(N2CCN(CCn3ncc4c3nc(N)n3nc(-c5ccco5)nc43)CC2)cc1 [PRELADENANT] | > 40000 nM | > 40000 nM | 1.1 | > 40000 nM |  |  |  |  | ED50 (Mus musculus): 0.4 mg/kg; inhibition [1]: 30% |
| CCn1c(=O)c2c(nc(/C=C/c3ccc(OC)c(OC)c3)n2C)n(CC)c1=O [ISTRADEFYLLINE] | > 40000 nM | > 40000 nM |  | > 40000 nM |  | 11 mL/min | 0.1 L/min |  | ED50 (Mus musculus): 0.13 mg/kg |
| COc1cc(NC(=O)CC(C)(C)C)ccc1C(=O)Nc1nccs1 |  |  |  |  | 50 nM |  |  |  | Ki (Adenosine receptor A1): 1100 nM; Ratio Ki (Homo sapiens): 22 |
| CC(C)(C)CC(=O)Nc1ccc(NC(=O)c2nccs2)cc1 |  |  |  |  |  |  |  |  | inhibition (Adenosine receptor A2a [6]): 18% |
| Cc1nc(NC(=O)c2ccc(NC(=O)CC(C)(C)C)cc2)sc1C |  |  |  |  | 220 nM |  |  |  |  |

The next lines start with results.

| IC50 (Cytochrome P450 2D6) | IC50 (Cytochrome P450 2C19) | Ratio (Caco-2) | IC50 (Cytochrome P450 1A2) | Ki (Adenosine receptor A2a [2]) | CL (Liver microsomes [3]) | CL (Liver microsomes [4]) | inhibition [5] | SMILES | other results |
| --- | --- | --- | --- | --- | --- | --- | --- | --- | --- |
|  |  |  |  | 300 nM |  |  |  | CC(C)C(=O)Nc1ccc(C(=O)Nc2nccs2)cc1 |  |
| > 40000 nM | > 40000 nM | 0.7 | > 40000 nM | 36 nM | 11 mL/min | 0.7 L/min | 39% | CC(C)(C)CC(=O)Nc1ccc(C(=O)Nc2nccs2)cc1 | IC50 (Cytochrome P450 3A4): > 40000 nM; IC50 (Cytochrome P450 2C9): > 40000 nM |
|  |  |  |  | 110 nM |  |  |  | CC(C)(C)CNC(=O)c1ccc(C(=O)Nc2nccs2)cc1 |  |
| > 40000 nM | > 40000 nM | 0.7 | > 40000 nM | 190 nM | 54 mL/min | 2.3 L/min | 69% | CCCCC(=O)Nc1ccc(C(=O)Nc2nccs2)cc1 | IC50 (Cytochrome P450 3A4): > 40000 nM; IC50 (Cytochrome P450 2C9): 40000 nM |
|  |  |  |  | 19 nM |  |  |  | Cc1cc(C(=O)Nc2nccs2)ccc1NC(=O)CC(C)(C)C | Ki (Adenosine receptor A1): 460 nM; Ratio Ki (Homo sapiens): 24 |
|  |  |  |  | 890 nM |  |  | 31% | CCC(=O)Nc1ccc(C(=O)Nc2nccs2)cc1 |  |
|  |  |  |  | 28 nM |  |  |  | CC(C)(C)CC(=O)Nc1ccc(C(=O)Nc2ncc(Cl)s2)cc1 | Ki (Adenosine receptor A1): 220 nM |
| > 40000 nM | > 40000 nM | 0.7 | > 40000 nM | 90 nM | 12 mL/min | 1.6 L/min | 64% | CC(C)CC(=O)Nc1ccc(C(=O)Nc2nccs2)cc1 | IC50 (Cytochrome P450 3A4): > 40000 nM; IC50 (Cytochrome P450 2C9): > 40000 nM |
